Ten compounds from ChEMBL document CHEMBL1146946, “Synthesis of novel benzofuran isoxazolines as protein tyrosine phosphatase 1B inhibitors” (Bioorg Med Chem Lett, 2006) can be followed below.

Experiment [1] deals with T1, Tyrosine-protein phosphatase non-receptor type 1 (Homo sapiens, UniProt P18031).
T1 sequence (P18031 whole entry): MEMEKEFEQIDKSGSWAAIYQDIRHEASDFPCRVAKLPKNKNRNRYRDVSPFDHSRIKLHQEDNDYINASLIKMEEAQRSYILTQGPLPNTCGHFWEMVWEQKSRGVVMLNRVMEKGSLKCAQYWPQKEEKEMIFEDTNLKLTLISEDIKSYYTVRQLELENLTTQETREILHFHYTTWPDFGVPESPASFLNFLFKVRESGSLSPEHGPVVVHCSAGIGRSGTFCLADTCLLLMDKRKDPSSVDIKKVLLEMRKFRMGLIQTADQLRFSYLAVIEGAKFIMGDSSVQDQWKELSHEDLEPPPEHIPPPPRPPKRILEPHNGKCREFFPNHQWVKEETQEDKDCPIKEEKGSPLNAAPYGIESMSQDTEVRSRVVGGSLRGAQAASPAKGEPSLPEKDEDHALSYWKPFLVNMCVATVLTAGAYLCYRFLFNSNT
In words: Inhibition of PTP1B. In a few lines:
(§1)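 Test compound preincubated 10 min with enzyme in the reaction system before residual phosphatase activity was read. Substrate was 10 mM p-nitrophenylphosphate in 50 mM HEPES pH 7.0 with 1 mM each of EDTA and DTT. The reaction was stopped with 0.1 N NaOH and absorbance read at 410 nm. No-enzyme blanks run in parallel corrected for non-enzymic hydrolysis.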

Experiment [2] has as its target T2, Tyrosine-protein phosphatase non-receptor type 1 (Homo sapiens) (UniProt P18031).
T2 sequence (whole entry): T1 sequence (P18031 whole entry)
Put plainly: Inhibition of PTP1B at 100 uM. In a few lines:
as §1

Experiment [3] has as its system Rattus norvegicus. In words: Antihyperglycemic activity in Streptozotocin-induced diabetic rat at 100 mg/kg. Format: functional.

In experiment [1], `COc1ccc(C2CC(c3ccc4occc4c3OC)=NO2)cc1` (stereo unspecified) returned a concentration for half-maximal inhibition (IC50) of 150 µM and a Ki of 27.5 µM. The inhibition in experiment [2] came to 49.1%.

Compound `COc1c(C2=NOC(n3ccnc3)C2)ccc2occc12` (stereo unspecified) registered an inhibition in experiment [2] of 14.9%.

On to `COC(=O)C1C(c2ccc3occc3c2OC)=NOC1c1ccccc1` (stereo unspecified), for which, in experiment [1], inhibition was half-maximal at 199 µM (IC50) and the Ki came to 72.5 µM. Also, the inhibition in experiment [2] stood at 18.5%.

As for `COc1c(C2=NOC(c3ccccc3)C2)cc(OC)c2occc12` (stereo unspecified), in experiment [1], the midpoint of inhibition, the IC50, lay at 76 µM and the inhibition constant Ki came out at 30 µM. Also, the inhibition in experiment [2] is 80.4%.

In experiment [2], `COc1c(C2=NOC(c3ccccn3)C2)cc(OC)c2occc12` (stereo unspecified) had an inhibition of 18.4%.

As for `COc1c(-c2ccccc2)oc2c(ccc3occc32)c1=O` [KARANJIN], testing at 100 mg/kg in experiment [3] gave an inhibition in vivo of 35%. This compound had an inhibition in experiment [2] of 15.8%.

`COc1ccc(C2CC(c3cc(OC)c4occc4c3OC)=NO2)cc1` (stereo unspecified): in experiment [1], 81 µM corresponded to half-maximal inhibition (IC50) and the affinity, expressed as Ki, was 32 µM. Also, the inhibition in experiment [2] is 79.6%.

With `COc1c(C2=NOC(c3ccccc3)C2)ccc2occc12` (stereo unspecified), in experiment [1], the midpoint of inhibition, the IC50, lay at 227 µM and the affinity, expressed as Ki, was 45 µM. The inhibition in experiment [2] came out at 22.5%.

On to `COc1c(C2=NOC(c3ccncc3)C2)ccc2occc12` (stereo unspecified), for which, in experiment [2], the inhibition came out at 14.7%.

In experiment [2], `COc1c(C2=NOC(c3ccccn3)C2)ccc2occc12` (stereo unspecified) had an inhibition of 17.4%.
